# According to ChEMBL document CHEMBL1124447, “Quinazoline antifolates inhibiting thymidylate synthase: 2-desamino derivatives with enhanced solubility and potency” (J Med Chem, 1989):
# Experiments:
# [1] = target: Thymidylate synthase (Mus musculus, UniProt P07607); assay: Inhibitory concentration of compound to inhibit Thymidylate synthase (TS) in L1210 cells at conc. of 200 uM; format: cell-based
# Outline: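 Partially purified thymidylate synthase from L1210 leukemia cells; the enzyme assay used (±)-5,10-methylenetetrahydrofolate (5,10-CH2-FH4) cofactor at 200 μM.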
# [2] = test system: L1210; assay: Compound was evaluated for inhibition dose required to inhibit the growth of L1210 cells in culture.; format: functional; details: Mus musculus, read-out: ID50 (the source's name)
# [3] = Solubility at pH 7.4; format: physicochemical; details: buffer
# Outline: (§1)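 Run at 18 °C in 0.01 M potassium phosphate buffer. A saturated suspension was brought to pH 7.4 with 5 M KOH, held overnight, filtered through 0.22 µm, readjusted and refiltered. For pH 5.0, part of the filtrate was acidified with phosphoric acid and refiltered, then diluted with pH 5.0 buffer if opalescent. Samples were diluted in 0.1 M NaOH and concentration read by UV absorbance at 301.5 nm.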
# [4] = Solubility at pH 5; format: physicochemical; details: buffer; outline: as §1
# Thymidylate synthase, sequence (P07607 whole entry): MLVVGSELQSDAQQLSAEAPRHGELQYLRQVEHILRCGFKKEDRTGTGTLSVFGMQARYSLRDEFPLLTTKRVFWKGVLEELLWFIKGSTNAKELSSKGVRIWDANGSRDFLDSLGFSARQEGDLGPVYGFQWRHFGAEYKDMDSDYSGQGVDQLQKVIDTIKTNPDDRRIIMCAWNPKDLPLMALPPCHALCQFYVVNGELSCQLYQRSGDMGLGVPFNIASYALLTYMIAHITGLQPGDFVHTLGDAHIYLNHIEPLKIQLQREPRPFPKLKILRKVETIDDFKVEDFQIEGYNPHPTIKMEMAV
IC50 [1],IC50 [2],solubility [3],solubility [4],Structure (SMILES)
280 nM,6000 nM,–,–,C=CCN(Cc1ccc2nc(N)nc(O)c2c1)c1ccc(C(=O)NC(CCC(=O)O)C(=O)O)cc1 (stereo not drawn)
–,2700 nM,–,–,CCN(Cc1ccc2ncnc(O)c2c1)c1ccc(C(=O)NC(CCC(=O)O)C(=O)O)cc1 (stereo not drawn)
–,400 nM,> 107000 µg/mL,43 µg/mL,C#CCN(Cc1ccc2ncnc(O)c2c1)c1ccc(C(=O)NC(CCC(=O)O)C(=O)O)cc1 (stereo not drawn)
–,9000 nM,–,–,CCN(Cc1ccc2nc(N)nc(O)c2c1)c1ccc(C(=O)NC(CCC(=O)O)C(=O)O)cc1 (stereo not drawn)
360 nM,4500 nM,–,–,CN(Cc1ccc2nc(N)nc(O)c2c1)c1ccc(C(=O)NC(CCC(=O)O)C(=O)O)cc1 (stereo not drawn)
1060 nM,900 nM,–,–,CN(Cc1ccc2ncnc(O)c2c1)c1ccc(C(=O)NC(CCC(=O)O)C(=O)O)cc1 (stereo not drawn)
–,3400 nM,312 µg/mL,8.6 µg/mL,C#CCN(Cc1ccc2[nH]c(N)nc(=O)c2c1)c1ccc(C(=O)NC(CCC(=O)O)C(=O)O)cc1 (stereo not drawn)
1120 nM,2500 nM,–,–,C=CCN(Cc1ccc2ncnc(O)c2c1)c1ccc(C(=O)NC(CCC(=O)O)C(=O)O)cc1 (stereo not drawn)
–,400 nM,–,–,O=C(O)CCC(NC(=O)c1ccc(NCc2ccc3ncnc(O)c3c2)cc1)C(=O)O (stereo not drawn)
–,2700 nM,–,–,Nc1nc(O)c2cc(CNc3ccc(C(=O)NC(CCC(=O)O)C(=O)O)cc3)ccc2n1 (stereo not drawn) [DIDEAZAFOLATE]
